# A selection: hits, their analogues and other compounds. The true share with any hit is near 1.9%.
# M4 ag: human M4 muscarinic receptor agonists, primary screen, CHO-K1 cells, Fluo-8 calcium fluorescence. Muscarinic acetylcholine receptor M4 (Homo sapiens), P08173. CHO-K1 hM4/Gqi5; vehicle 0%, full acetylcholine response 100%. activation, % at 3 µM. 360,000 compounds, 0.14% hits. AID 624127, 2012;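 active = activation above the run mean over all test wells plus 3 SD, cut at about 32% in these data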;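 note: peak over basal fluorescence ratio per well then scaled between controls; 0% = DMSO wells and 100% = acetylcholine at EC100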
# Target sequence (P08173 whole entry, looked up): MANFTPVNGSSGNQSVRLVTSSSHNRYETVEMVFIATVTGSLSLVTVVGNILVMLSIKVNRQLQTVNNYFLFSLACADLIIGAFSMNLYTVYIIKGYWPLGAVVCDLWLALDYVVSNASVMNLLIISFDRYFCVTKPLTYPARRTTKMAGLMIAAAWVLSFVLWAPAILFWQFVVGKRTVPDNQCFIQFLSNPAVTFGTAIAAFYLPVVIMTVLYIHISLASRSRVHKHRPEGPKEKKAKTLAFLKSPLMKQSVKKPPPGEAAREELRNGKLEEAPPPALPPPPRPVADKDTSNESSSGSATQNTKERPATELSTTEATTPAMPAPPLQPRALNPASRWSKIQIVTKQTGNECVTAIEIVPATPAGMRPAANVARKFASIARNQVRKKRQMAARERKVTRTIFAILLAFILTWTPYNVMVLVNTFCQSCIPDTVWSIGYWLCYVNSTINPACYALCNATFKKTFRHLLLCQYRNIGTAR
# CHRM4 antagonist: human M4 muscarinic receptor antagonists, primary screen, CHO cells, Fluo-8 calcium fluorescence; Muscarinic acetylcholine receptor M4 (Homo sapiens), P08173; CHO-hM4 cells, ACh EC80; inhibition, % at 3 µM; 360,000 compounds, 0.73% hits; AID 624125, 2012;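 active = inhibition above its plate's cutoff, the mean inhibition of sample wells plus 3 SD, cut at about 27% in these data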;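 note: 0% = acetylcholine EC80 with DMSO and 100% = DMSO without agonist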
# CHRM5 PAM: human M5 muscarinic receptor positive allosteric modulators, primary screen, CHO-K1 cells, Fluo-8 calcium fluorescence. Muscarinic acetylcholine receptor M5 (Homo sapiens), P08912. AID 624038, 2012. activation, % at 3 µM. CHO-K1 hM5, ACh EC20 PAM; 0% = ACh EC20, 100% = ACh EC100. 360,000 compounds, 0.3% hits;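 active = activation above the run cutoff, the mean activation of all test compounds plus 3 SD, cut at about 18% in these data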
#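 Test system: CHO-K1 hM5 cells / Doses: single-point, 3 µM nominal / Times: Post-acetylcholine fluorescence recording 140 s / Technique: Fluo-8 calcium fluorescence / Measure: Max/basal fluorescence ratio as % of EC20–EC100 ACh window / Benchmarks: low control EC20 acetylcholine (0%), high control EC100 acetylcholine (100%) / Replicates: one well per compound, no replicates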
# M4 PAM: human M4 muscarinic receptor positive allosteric modulators, primary screen, CHO-K1 cells, Fluo-8 calcium fluorescence. 360,000 compounds, 0.4% hits. CHO-K1 hM4/Gqi5, ACh EC20; 0% = ACh EC20, 100% = maximal ACh. AID 624126, 2012. Muscarinic acetylcholine receptor M4 (Homo sapiens), P08173. activation, % at 3 µM;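 active = activation above its plate's cutoff, the mean activation of sample wells plus 3 SD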
# CHRM5 agonist: human M5 muscarinic receptor agonists, primary screen, CHO-K1 cells, Fluo-8 calcium fluorescence. Muscarinic acetylcholine receptor M5 (Homo sapiens), P08912. 360,000 compounds, 0.19% hits. activation, % at 3 µM. CHO-K1 hM5 cells; 0% DMSO wells, 100% maximal acetylcholine response. AID 624037, 2012;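 active = activation above the run's mean over test compounds plus 3 SD, cut at about 23% in these data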;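 note: signal is peak over basal fluorescence ratio across the kinetic read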
# CHRM5 antagonist: human M5 muscarinic receptor antagonists, primary screen, CHO cells, Fluo-8 calcium fluorescence | Muscarinic acetylcholine receptor M5 (Homo sapiens), P08912 | CHO-hM5 cells, ACh EC80 | inhibition, % at 3 µM | 360,000 compounds, 0.59% hits | AID 624040, 2012;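 active = inhibition above a per-plate cutoff, the mean of that plate's test compounds plus 3 SD, cut at about 27% in these data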;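 note: 0% = acetylcholine EC80 with DMSO and 100% = DMSO without agonist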
# An asterisk follows results filed as active.
SMILES,M4 ag,CHRM4 antagonist,CHRM5 PAM,M4 PAM,CHRM5 agonist,CHRM5 antagonist
Cc1ccc(-c2noc(-c3ccno3)n2)cc1,1,-1,-9,31*,-5,8
COc1ccccc1/C=C/C=NC1C(=O)N(c2ccccc2)[N+](C)=C1C (centres undefined),6,3,-2,-6,-5,7
C=CCOc1cccc(C(=O)/C=C2/C(=O)Nc3ccccc32)c1,8,23,5,-14,12,21
O=C(Nc1ccc2ccccc2c1)NC1CCS(=O)(=O)C1 (centres undefined),1,-3,-3,0,-1,4
CCn1c(C)cc2c(c1=O)C(c1ccc3c(c1)OCO3)C(C#N)=C(N)O2 (centres undefined),1,30*,-23,-13,-8,19
CCOc1ccc(NC(=O)COC(=O)Cc2ccsc2)cc1,1,-1,9,8,-1,-8
Cc1nn(CCCC(=O)Nc2cccnc2Cl)c(C)c1[N+](=O)[O-],1,29*,0,12,0,3
Cc1ccc(NC(=O)CNc2ccccc2CN(C)C2CCCCC2)cc1,2,4,12,1,-3,4
CCN1CCc2c(sc(NC(=O)Nc3ccc(Cl)c(Cl)c3)c2C(N)=O)C1,124*,51*,-19,-44,77*,58*
CCN(C(=O)C1CCN(c2nc(-c3ccc(OC)cc3)no2)CC1)c1ccc(OC)cc1,13,-4,-20,-7,6,28*
Cc1cccc(C)c1NC(=O)CN1CCN(C(=O)CN2C(=O)NC3(CCCCC3C)C2=O)CC1 (centres undefined),1,-11,1,23*,2,-1
COC1C(C)=C(C)C(=O)N1Cc1ccc(F)cc1 (centres undefined),1,-9,-3,3,-1,5
Cc1cccc(-n2c(C)cc(/C=C3\C(=N)N4N=C(CC(C)C)SC4=NC3=O)c2C)c1,0,3,-6,-8,-8,5
CC(=O)Nc1cccc(OC(=O)N2CCOCC2)c1,1,-4,6,27*,-4,1
FC(F)Sc1ccc(NC(=S)NC2CCCC2)cc1,13,11,-18,-12,3,6
CCCc1ncc(C(O)(c2ccccc2)c2ccc(C)cc2)n1C (centres undefined),3,50*,-19,-19,-9,73*
O=C(CN1CCC(NC(=O)Nc2ccccc2-c2ccccc2)CC1)NCc1ccco1,2,17,-18,-20,-7,61*
O=C(Nc1nccs1)c1sc2cc(Cl)ccc2c1Cl,1,-12,23*,25*,1,-3
Cc1nc(NC(=O)CSc2nnc(C3CC3)n2C)sc1C,2,-21,-1,4,-2,2
c1ccc2cc(N3CCCCC3)ccc2c1,1,-6,8,11,1,-2
O=C(NCCc1ccccc1)C1CCC(CNS(=O)(=O)c2cccc3cccnc23)CC1 (centres undefined),3,1,-6,-13,-1,12
OC(CCN1CCCCC1)(c1ccccc1)c1ccccc1,1,100*,-18,-18,-1,99*
COc1ccc(CCNC(=O)CCn2c(SCC(=O)N3CCCC3)nc3ccccc3c2=O)cc1OC,1,0,-2,-6,3,8
CCC(C)Sc1ccc(-c2nc3ccc(C)cn3c2NCc2ccccc2)cc1OC (centres undefined),10,44*,-38,-5,-7,24
COc1ccccc1CCn1cc(C#N)c(=O)[nH]c1=O,-2,100*,0,-16,-3,6
SMILES,M4 ag,CHRM4 antagonist,CHRM5 PAM,M4 PAM,CHRM5 agonist,CHRM5 antagonist
CCOC(=O)C1=C(COC(=O)CNS(=O)(=O)c2ccc(C)c(C)c2)NC(=O)NC1C (centres undefined),3,0,-1,-3,1,-3
O=C(Cc1ccc(NC(=O)C2CCN(C(=O)c3ccccc3)CC2)cc1)Nc1ccc(C(=O)N2CCOCC2)cc1,0,-1,0,0,1,0
CN(C)c1ccc(NC2=C(Cl)C(=O)c3ccccc3C2=O)cc1,-2,36*,-17,-14,-12,34*
Cc1cccc(CN2C(=O)/C(=C\c3ccc(C(=O)NCCN4CCOCC4)cc3)Sc3ccccc32)c1,23,18,-13,-10,-2,31*
CCn1c(COc2ccc3ccccc3c2C)nnc1SCC(=O)Nc1cccc(C(=O)O)c1,0,-9,8,25*,-1,2
CCCCCCCCNc1ncnc2ccccc12,9,27*,-15,-19,3,43*
COCOCCn1cc(CN2CCS(=O)(=O)N(Cc3ccc(-c4ccc(Cl)nc4)cc3)C(C)C2=O)nn1 (centres undefined),1,-21,-4,1,1,-7
O=[N+]([O-])c1cc(Cl)cc(/C=N/n2cnnc2)c1O,7,-7,25*,10,15,4
C(=Cc1c[nH]c2ccccc12)c1ccc2ccccc2n1,36*,1,-7,-10,19,8
CCn1c(=O)c([N+](=O)[O-])c(Cl)c2ccccc21,7,39*,-14,-21,1,23
CCn1c(COc2cccc(C)c2)nnc1SCC(=O)Nc1cccc(C(=O)O)c1,1,-5,-4,6,3,-9
CCOC(=O)CCc1nn(C)c(=O)c2ccccc12,3,0,-14,8,-3,67*
Nc1ccc2nc(CCc3ccccc3)[nH]c2c1,6,-6,-6,3,-2,5
CNc1nc(NCc2cccc(OC)c2)c2sccc2n1,11,1,-13,-7,9,6
O=C(COC(=O)c1cccs1)NCC1CCCO1 (centres undefined),0,9,2,-2,0,0
CCN1C[C@@H]2[C@@H]3C(=O)N(Cc4ccccc4)C(=O)[C@@H]3[C@](CC)(C1=O)N2C(=O)c1ccccc1,0,-6,4,2,1,5
COc1ccc(NC(=O)C[C@H]2C(=O)N(C3CCCCC3)C[C@@H]2c2ccccc2)cc1,2,-5,6,3,1,-6
CCN(CC)CCN1c2ccccc2Sc2ccc3ccccc3c21,4,20,-21,-15,-7,80*
C/C(=N/NC(=O)Nc1ccccc1)c1ccc(C)cc1,1,-5,-3,7,-3,13

# Bioassay records as filed in PubChem BioAssay.
